Laboratory results reported in ChEMBL document CHEMBL1129400 (J Med Chem, 1996).

What was measured:
D(2) dopamine receptor = D(2) dopamine receptor (Rattus norvegicus, UniProt P61169); assay: Compound was tested for binding affinity against native Dopamine receptor D2 from rat striatum using radioligand [3H]-spiperone)
How it was run: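 Rat striatal membranes were prepared in Tris-HCl pH 7.4 with 10 µM pargyline, 0.1% ascorbic acid, 120 mM NaCl, 5 mM KCl, 2 mM CaCl2 and 1 mM MgCl2. Filtration and scintillation counting followed. Ki was obtained from the curve-fitted IC50 via Cheng-Prusoff; values are mean pKi ± SE.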

[1] = molecular target: T1, Adrenergic receptor alpha-2 (Rattus norvegicus, UniProt P22086+P19328+P22909); assay: Binding affinity against native Alpha-2 adrenergic receptor from rat cerebral cortex using radioligand ([3H]rauwolscine) binding assay; type: tissue-based
T1 sequence (P22086 whole entry): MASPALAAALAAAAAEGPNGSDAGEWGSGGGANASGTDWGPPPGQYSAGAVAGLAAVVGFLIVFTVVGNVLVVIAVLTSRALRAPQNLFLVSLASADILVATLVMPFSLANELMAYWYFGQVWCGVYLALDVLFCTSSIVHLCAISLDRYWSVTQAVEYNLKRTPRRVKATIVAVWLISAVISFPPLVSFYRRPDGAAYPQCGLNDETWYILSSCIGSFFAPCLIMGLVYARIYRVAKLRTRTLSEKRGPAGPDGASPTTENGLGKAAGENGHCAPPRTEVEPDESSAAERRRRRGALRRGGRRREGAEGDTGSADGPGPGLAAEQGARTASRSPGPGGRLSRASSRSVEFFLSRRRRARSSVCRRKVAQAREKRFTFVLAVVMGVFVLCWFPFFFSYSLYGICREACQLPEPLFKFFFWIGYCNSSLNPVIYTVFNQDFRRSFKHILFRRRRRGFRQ
T1 sequence (P19328 whole entry): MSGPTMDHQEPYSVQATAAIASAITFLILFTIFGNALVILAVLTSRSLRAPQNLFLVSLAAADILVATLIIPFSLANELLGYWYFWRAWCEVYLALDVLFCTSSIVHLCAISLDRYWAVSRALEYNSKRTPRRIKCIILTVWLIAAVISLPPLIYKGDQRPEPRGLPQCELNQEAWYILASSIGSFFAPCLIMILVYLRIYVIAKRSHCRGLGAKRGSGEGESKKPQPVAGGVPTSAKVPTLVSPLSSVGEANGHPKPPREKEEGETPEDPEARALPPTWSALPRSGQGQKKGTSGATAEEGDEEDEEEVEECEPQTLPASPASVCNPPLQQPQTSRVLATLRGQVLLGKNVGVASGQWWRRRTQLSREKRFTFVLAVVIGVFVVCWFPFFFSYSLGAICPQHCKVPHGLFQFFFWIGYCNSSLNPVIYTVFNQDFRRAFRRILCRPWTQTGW
T1 sequence (P22909 whole entry): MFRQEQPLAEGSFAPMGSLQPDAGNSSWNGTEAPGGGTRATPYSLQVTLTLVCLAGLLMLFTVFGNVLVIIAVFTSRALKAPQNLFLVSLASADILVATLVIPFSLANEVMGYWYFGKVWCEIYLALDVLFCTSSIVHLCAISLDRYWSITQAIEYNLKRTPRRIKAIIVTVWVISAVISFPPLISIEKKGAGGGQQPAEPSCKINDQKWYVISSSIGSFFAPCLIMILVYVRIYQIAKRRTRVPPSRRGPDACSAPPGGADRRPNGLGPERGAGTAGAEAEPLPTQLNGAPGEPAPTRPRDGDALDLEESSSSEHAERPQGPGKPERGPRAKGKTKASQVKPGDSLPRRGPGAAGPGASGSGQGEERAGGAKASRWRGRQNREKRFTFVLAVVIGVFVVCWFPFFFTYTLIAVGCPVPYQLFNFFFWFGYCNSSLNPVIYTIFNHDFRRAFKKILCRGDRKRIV

[2] = molecular target: T2, Alpha-1A adrenergic receptor (Homo sapiens, UniProt P35348); assay: Compound was tested for binding affinity against human hippocampus Alpha-1A adrenergic receptor using radioligand ([3H]prazosin) binding assay
T2 sequence (P35348 whole entry): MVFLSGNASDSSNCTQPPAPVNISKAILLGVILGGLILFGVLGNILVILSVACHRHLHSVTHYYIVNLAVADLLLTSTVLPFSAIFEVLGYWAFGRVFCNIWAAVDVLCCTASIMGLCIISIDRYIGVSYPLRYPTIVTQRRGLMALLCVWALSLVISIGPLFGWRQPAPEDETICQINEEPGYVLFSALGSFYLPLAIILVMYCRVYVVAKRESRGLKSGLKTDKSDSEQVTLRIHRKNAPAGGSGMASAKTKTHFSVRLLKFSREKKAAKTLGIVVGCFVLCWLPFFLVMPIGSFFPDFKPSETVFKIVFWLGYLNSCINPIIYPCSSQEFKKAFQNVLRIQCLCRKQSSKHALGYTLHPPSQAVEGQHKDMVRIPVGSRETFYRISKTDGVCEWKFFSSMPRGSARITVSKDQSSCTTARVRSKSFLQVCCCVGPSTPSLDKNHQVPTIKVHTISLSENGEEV
How it was run: (§1)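 Membranes (30 µg protein) came from CHO cells stably transfected with the human α1-adrenoceptor subtype gene. […] Nonspecific binding was defined with 10 µM phentolamine. Filtration on PEI-treated filters followed. Ki came from the fitted IC50 via Cheng-Prusoff.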

[3] = molecular target: T3, Alpha-1B adrenergic receptor (Homo sapiens, UniProt P35368); assay: Compound was tested for binding affinity against […] Alpha-1B adrenergic receptor using radioligand ([3H]-prazosin) binding assay; how it was run: as §1
T3 sequence (P35368 whole entry): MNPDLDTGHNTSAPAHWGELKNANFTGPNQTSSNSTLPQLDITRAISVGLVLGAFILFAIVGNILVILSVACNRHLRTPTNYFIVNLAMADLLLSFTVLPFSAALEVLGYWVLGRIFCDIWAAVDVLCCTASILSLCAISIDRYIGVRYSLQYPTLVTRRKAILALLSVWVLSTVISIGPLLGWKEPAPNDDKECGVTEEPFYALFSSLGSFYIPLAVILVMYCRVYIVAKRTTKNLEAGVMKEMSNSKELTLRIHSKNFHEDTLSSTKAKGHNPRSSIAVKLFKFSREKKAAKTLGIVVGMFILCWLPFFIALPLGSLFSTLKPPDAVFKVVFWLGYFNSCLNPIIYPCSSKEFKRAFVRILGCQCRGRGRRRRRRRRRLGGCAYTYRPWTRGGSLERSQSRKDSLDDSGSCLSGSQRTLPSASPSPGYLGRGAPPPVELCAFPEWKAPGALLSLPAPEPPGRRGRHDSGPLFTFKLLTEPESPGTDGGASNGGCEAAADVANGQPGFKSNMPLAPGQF

[4] = molecular target: T4, Alpha-1D adrenergic receptor (Homo sapiens, UniProt P25100); assay: Compound was tested for binding affinity against human hippocampus Alpha-1D adrenergic receptor using radioligand ([3H]prazosin) binding assay; how it was run: as §1
T4 sequence (P25100 whole entry): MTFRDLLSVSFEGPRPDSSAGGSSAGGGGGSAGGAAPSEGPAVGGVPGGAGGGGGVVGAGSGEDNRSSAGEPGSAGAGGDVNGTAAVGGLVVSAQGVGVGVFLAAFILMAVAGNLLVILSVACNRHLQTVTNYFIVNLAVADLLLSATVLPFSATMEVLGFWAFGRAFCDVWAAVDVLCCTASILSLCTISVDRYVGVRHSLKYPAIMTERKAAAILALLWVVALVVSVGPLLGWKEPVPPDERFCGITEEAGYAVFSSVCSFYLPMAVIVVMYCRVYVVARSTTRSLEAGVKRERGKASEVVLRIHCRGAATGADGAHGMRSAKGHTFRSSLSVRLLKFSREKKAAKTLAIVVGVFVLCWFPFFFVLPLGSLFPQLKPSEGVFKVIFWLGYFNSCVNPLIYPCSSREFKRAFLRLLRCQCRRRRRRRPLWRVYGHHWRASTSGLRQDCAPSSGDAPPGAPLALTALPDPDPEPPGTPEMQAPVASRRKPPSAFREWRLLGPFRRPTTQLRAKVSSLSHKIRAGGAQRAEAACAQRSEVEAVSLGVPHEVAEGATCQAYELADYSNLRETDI

[5] = molecular target: T5, 5-hydroxytryptamine receptor 1A (Rattus norvegicus, UniProt P19327); assay: Binding affinity against native 5-HT1A-receptors from rat hippocampus using radioligand ([3H]8-hydroxy-2-(di-n-propylamino)-tetraline) binding assay; type: tissue-based
T5 sequence (P19327 whole entry): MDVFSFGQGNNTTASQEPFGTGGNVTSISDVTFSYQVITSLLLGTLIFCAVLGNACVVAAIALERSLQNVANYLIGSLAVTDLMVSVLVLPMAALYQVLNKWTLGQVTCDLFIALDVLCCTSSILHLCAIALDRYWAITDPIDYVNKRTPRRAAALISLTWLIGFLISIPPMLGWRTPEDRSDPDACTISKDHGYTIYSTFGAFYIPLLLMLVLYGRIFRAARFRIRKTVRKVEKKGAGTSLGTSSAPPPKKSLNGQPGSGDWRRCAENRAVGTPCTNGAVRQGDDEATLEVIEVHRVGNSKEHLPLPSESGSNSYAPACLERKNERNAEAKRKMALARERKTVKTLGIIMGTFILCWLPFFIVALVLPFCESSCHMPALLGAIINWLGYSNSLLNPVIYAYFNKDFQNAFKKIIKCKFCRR

[6] = molecular target: T6, Alpha-1A adrenergic receptor (Bos taurus, UniProt P18130); assay: Compound was tested for binding affinity against cloned Alpha-1A adrenergic receptor from bovine brain using radioligand ([3H]prazosin) binding assay
T6 sequence (P18130 whole entry): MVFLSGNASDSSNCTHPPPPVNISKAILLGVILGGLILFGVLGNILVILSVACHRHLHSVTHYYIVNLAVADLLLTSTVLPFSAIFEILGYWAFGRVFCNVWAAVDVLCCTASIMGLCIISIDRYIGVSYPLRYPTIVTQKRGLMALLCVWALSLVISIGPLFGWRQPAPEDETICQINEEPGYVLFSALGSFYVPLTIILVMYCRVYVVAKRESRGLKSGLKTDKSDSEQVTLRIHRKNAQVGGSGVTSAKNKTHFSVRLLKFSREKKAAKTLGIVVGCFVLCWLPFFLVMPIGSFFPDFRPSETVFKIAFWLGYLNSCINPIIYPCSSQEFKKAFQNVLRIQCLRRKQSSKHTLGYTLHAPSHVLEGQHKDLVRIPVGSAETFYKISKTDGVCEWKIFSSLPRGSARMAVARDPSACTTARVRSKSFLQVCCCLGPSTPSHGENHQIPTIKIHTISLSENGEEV

Sequence of D(2) dopamine receptor (P61169 whole entry): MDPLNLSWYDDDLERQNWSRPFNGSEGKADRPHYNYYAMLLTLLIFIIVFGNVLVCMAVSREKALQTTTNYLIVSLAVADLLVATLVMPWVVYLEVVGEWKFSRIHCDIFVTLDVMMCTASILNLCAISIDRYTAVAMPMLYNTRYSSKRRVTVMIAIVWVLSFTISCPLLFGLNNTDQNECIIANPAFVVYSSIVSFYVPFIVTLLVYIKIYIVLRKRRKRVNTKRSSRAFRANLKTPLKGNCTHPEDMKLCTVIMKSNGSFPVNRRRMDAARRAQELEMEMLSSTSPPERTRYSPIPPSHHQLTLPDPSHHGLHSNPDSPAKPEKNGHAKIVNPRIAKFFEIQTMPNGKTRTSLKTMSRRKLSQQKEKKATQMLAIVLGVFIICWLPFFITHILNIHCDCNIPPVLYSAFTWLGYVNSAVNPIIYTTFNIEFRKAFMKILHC

Ki (D(2) dopamine receptor) [nM]	Log Ki [1]	Ki [2] [nM]	Ki [3] [nM]	Ki [4] [nM]	Ki [5] [nM]	Compound	Ki [6] [nM]
> 10000	-5.86	–	–	–	6170	COc1cc2nc(N3CCN(C(=O)c4ccco4)[C@H]4CCCC[C@H]43)nc(N)c2cc1OC [CYCLAZOSIN]	–
> 10000	–	–	–	–	2340	COc1cc2nc(N3CCN(C(=O)c4ccco4)CC3)nc(N)c2cc1OC [PRAZOSIN]	–

Second part, the compound before the results:

Compound	Ki (D(2) dopamine receptor) [nM]	Log Ki [1]	Ki [2] [nM]	Ki [3] [nM]	Ki [4] [nM]	Ki [5] [nM]	Ki [6] [nM]
COc1cc2nc(N3CCN(C(=O)c4ccco4)[C@@H]4CCCC[C@@H]43)nc(N)c2cc1OC	8320	-6.13	12.3	0.135	3.24	12900	–
COc1cc2nc(N3CCN(C(=O)c4ccco4)C4CCCCC43)nc(N)c2cc1OC (racemic)	> 10000	-6.17	–	–	–	6920	–
O=C(CCCN1CCC2(CC1)C(=O)NCN2c1ccccc1)c1ccc(F)cc1 [SPIPERONE]	–	–	–	–	–	25.1	13.5
